Laboratory results reported in PMC7392372 (Bioorganic & medicinal chemistry letters, 2018).

Legend:
[1] = molecular target: BRD4 (BD1,2) (Homo sapiens, UniProt O60885); test: BROMOScan competitive binding affinity, BRD4; conditions: for fold decrease of potency in binding affinity (Kd): relative to 17; for fold improvement in Kd values: relative to smaller 2-substitutions (13, 14)
[2] = Pharmacokinetics in CD-1 mice; assay type: in vivo; conditions: po 10 mg/kg, n=3
Outline: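 CD-1 mice received a single 10 mg/kg oral dose, n = 3. AUC0−∞ (h·ng/mL) was reported together with t1/2, Cmax, Vss, CLp and F%. For oral bioavailability, an intravenous arm dosed at 2 mg/kg was also run.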

Row | Structure (SMILES) | fold decrease of potency in binding affinity (Kd) [1] | fold improvement in Kd values [1] | other results
1 | Cc1noc(C)c1-c1ccc2nc(N3CCN(CCN(C)C)CC3)nc(NCc3ccc(Cl)cc3)c2c1 [compound 51] | ~ 9 fold |  | 
2 | Cc1noc(C)c1-c1ccc2c(NCc3cccc(Cl)c3)nc(N3CCN(CCN(C)C)CC3)nc2c1 [compound 40] | ~ 12 fold |  | 
3 | Cc1noc(C)c1-c1ccc2nc(N3CCN(C)CC3)nc(NCc3cccc(Cl)c3)c2c1 [compound 16] |  | ~ 20 fold | 
4 | Cc1noc(C)c1-c1ccc2nc(N(C)CCN(C)C)nc(NCc3cccc(Cl)c3)c2c1 [compound 15] |  | ~ 20 fold | 
5 | Cc1noc(C)c1-c1ccc2nc(N3CCN(CCN(C)C)CC3)nc(N(C)Cc3cccc(Cl)c3)c2c1 [compound 57] | 2–3 fold |  | 
6 | CN(C)CCN1CCN(c2nc(NCc3cccc(Cl)c3)c3cc(-c4ccc(=O)n(C)c4)ccc3n2)CC1 [compound 48] |  |  | AUC0−∞ [2]: no exposure
